Test results: ChEMBL document CHEMBL1141604, “Benzenesulfonamide indole inhibitors of cytosolic phospholipase A2alpha: optimization of in vitro potency and rat pharmacokinetics for oral efficacy” (Bioorg Med Chem, 2008)

What was measured:
[1] = system: Blood; assay: Inhibition of PGF2-alpha production in human whole blood assay; format: functional, tissue-based
In short: (§1)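 Heparinized blood from healthy male volunteers (3 donors). Aliquots preincubated 15 min at 37 °C with compound in DMSO, then stimulated 15 min with 30 µM A23187 (final). Reaction stopped with 20 mM EDTA; plasma proteins precipitated with cold methanol. TXB2, LTB4, PGE2 and PGF2α measured by immunoassay kit; IC50 derived.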

[2] = system: Blood; assay: Inhibition of LTB4 production in human whole blood assay; format: functional, tissue-based; in short: as §1
[3] = Binding affinity at human cPLA2-alpha by isothermal calorimetry
In short: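 ITC at 30 °C. Purified human cPLA2α dialyzed into 50 mM Hepes pH 7.4, 0.3 mM EDTA, 1 mM CaCl2, 300 mM KCl. Cell held 2.5 µM protein with 1% DMSO and 940 µM Triton X-100. Syringe held 78.5 µM compound in matching buffer; twenty 10 µL injections. Buffer-only titration subtracted as background; single-site fit gave Kd and stoichiometry.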

[4] = Clearance in Beagle dog at 2 mg/kg, iv; format: ADME, organism-based, Canis lupus familiaris; set-up: dose 2 mg/kg, route intravenous; settings: in vivo
In short: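 Male Beagle dogs, 8.5–13.0 kg, n = 3, fasted overnight, given 2 mg/kg iv in 20% DMSO/80% PEG-200. Saphenous blood sampled over 24 h and plasma acidified to about pH 4. Analysed by LC/MS/MS with internal standard. Clearance by non-compartmental methods.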

[5] = target: Prostaglandin G/H synthase 1 (Homo sapiens) (UniProt P23219); assay: Inhibition of COX1 at 100 uM
[6] = Oral bioavailability in Sprague-Dawley rat at 25 mg/kg administered through Phosal formulation; format: ADME, organism-based; settings: in vivo
In short: (§2)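 Overnight-fasted male Sprague-Dawley rats (n = 3) gavaged in MC/TW or Phosal vehicle; compound at 37.5 mg/mL, diluted with water, dosed at 4 mL/kg. Jugular blood taken over 24 h; plasma analysed by LC/MS/MS. F calculated as the dose-normalized oral/iv AUC ratio, iv reference 2 mg/kg.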

[7] = system: Blood; assay: Inhibition of PGE2 production in human whole blood assay; format: functional, tissue-based; in short: as §1
[8] = system: Ovis aries; assay: Effect on Ascaris suum-induced late phase-bronchoconstriction in naturally sensitized sheep model assessed as increase in specific lung resistance at 3 mg/kg, po bid for 2 days; format: functional
In short: (§3)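 Naturally sensitized sheep challenged via the airways with Ascaris suum antigen. Pulmonary resistance recorded breath by breath using the esophageal balloon technique. Oral doses given in Phosal stock diluted with water, 0.25 mL/kg. Dosing BID before challenge and on challenge day, 2 h before and 8 h after. Early and late responses expressed as mean maximum % increase in specific lung resistance, compared with each sheep's historical control.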

[9] = system: Rattus norvegicus; assay: Antiinflammatory activity against carrageenan-induced paw edema in Sprague-Dawley rat administered through MC/TW formulation; format: functional
In short: (§4)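 Male Sprague-Dawley rats, 190–250 g, n = 10 per group, housed 1 week beforehand. Left hind paw volume measured by plethysmometer before oral dosing in Phosal or MC/TW (0.5% methylcellulose, 2% Tween 80) vehicle. Two hours after dosing, 60 µL of 1% carrageenan in saline injected subplantar. Paw volume remeasured 3 h later; percent inhibition of swelling calculated versus vehicle.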

[10] = system: Rattus norvegicus; assay: Antiinflammatory activity against carrageenan-induced paw edema in Sprague-Dawley rat assessed as decrease in paw volume at 25 mg/kg, po administered through Phosal formulation; format: functional; set-up: scale not given: the % may be the effect or the level left; in short: as §4
[11] = system: Rattus norvegicus; assay: Antiinflammatory activity against carrageenan-induced paw edema in Sprague-Dawley rat decrease in paw volume at 10 mg/kg, po administered through MC/TW formulation; format: functional; set-up: scale not given: the % may be the effect or the level left; in short: as §4
[12] = system: Ovis aries; assay: Effect on Ascaris suum-induced early phase-bronchoconstriction in naturally sensitized sheep model assessed as increase in specific lung resistance at 1 mg/kg, po bid for 5 days; format: functional; in short: as §3
[13] = Oral bioavailability in Beagle dog at 5 mg/kg administered through MC/TW formulation; format: ADME, organism-based, Canis lupus familiaris; settings: in vivo
In short: (§5)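 Fasted male Beagle dogs (n = 3) dosed orally in MC/TW or Phosal formulation, volume 4 or 6 mL/kg. Saphenous plasma collected over 24 h and measured by LC/MS/MS. F calculated as the dose-normalized oral/iv AUC ratio against 2 mg/kg iv.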

[14] = Inhibition of human cPLA2-alpha assessed as cleavage of 7-hydroxycoumarinyl-gamma-linolenate
In short: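 Substrate 90 µM GLU with 120 µM DTPC. Compounds in DMSO tested in duplicate. Fluorescence (ex 355/em 460 nm) read every 4 min for 84 min; inhibition from slope. IC50 averaged from at least two independent runs.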

[15] = Selectivity for human cPLA2-alpha over COX2
[16] = Inhibition of cPLA2-alpha in Sprague-Dawley rat whole blood assay in presence of A23187; format: tissue-based
In short: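 Heparinized blood from male Sprague-Dawley rats, taken by cardiac puncture. Preincubated 15 min at 37 °C with compound in DMSO, then stimulated 10 min at 37 °C with 5 µM A23187 (final). Stopped with 20 mM EDTA; plasma precipitated with cold methanol at −80 °C. TXB2 measured by immunoassay; IC50 values averaged from at least two independent runs.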

[17] = Clearance in Sprague-Dawley rat at 2 mg/kg, iv; format: ADME, organism-based; set-up: dose 2 mg/kg, route intravenous; settings: in vivo
In short: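 Male Sprague-Dawley rats, 200–300 g, n = 3, given a single 2 mg/kg tail-vein bolus in 50% PEG-400/50% DMSO. Blood drawn via jugular cannula over 24 h and plasma acidified with HCl. Plasma levels measured by LC/MS/MS after acetonitrile precipitation with internal standard; quantitation limit 5 ng/mL. Clearance from non-compartmental analysis.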

[18] = system: Rattus norvegicus; assay: Antiinflammatory activity against carrageenan-induced paw edema in Sprague-Dawley rat decrease in paw volume at 25 mg/kg, po administered through MC/TW formulation; format: functional; set-up: scale not given: the % may be the effect or the level left; in short: as §4
[19] = target: T1, Prostaglandin G/H synthase 2 (Homo sapiens) (UniProt P35354); assay: Inhibition of COX2 at 100 uM
T1 sequence (whole entry): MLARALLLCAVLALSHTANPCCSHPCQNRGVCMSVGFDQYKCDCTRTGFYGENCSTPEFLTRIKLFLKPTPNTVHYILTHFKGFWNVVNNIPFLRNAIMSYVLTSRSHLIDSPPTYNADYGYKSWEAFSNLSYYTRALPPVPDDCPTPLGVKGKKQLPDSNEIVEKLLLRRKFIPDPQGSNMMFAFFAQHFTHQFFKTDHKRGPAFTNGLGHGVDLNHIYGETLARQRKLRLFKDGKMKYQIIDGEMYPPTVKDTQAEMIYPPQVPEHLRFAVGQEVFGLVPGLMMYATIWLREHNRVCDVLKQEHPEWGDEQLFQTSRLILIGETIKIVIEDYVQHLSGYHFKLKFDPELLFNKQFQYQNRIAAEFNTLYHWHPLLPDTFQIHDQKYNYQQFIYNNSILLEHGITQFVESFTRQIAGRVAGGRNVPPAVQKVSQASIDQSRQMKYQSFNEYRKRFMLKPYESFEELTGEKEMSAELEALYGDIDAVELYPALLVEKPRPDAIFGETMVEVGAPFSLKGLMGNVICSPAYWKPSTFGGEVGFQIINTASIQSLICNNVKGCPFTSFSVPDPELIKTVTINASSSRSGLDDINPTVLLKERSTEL

[20] = system: Ovis aries; assay: Effect on Ascaris suum-induced late phase-bronchoconstriction in naturally sensitized sheep model assessed as increase in specific lung resistance at 1 mg/kg, po bid for 5 days; format: functional; in short: as §3
[21] = Selectivity for human cPLA2-alpha over COX1
[22] = system: Ovis aries; assay: Effect on Ascaris suum-induced early phase-bronchoconstriction in naturally sensitized sheep model assessed as increase in specific lung resistance at 10 mg/kg, iv bid for 1 day; format: functional
[23] = system: Ovis aries; assay: Effect on Ascaris suum-induced early phase-bronchoconstriction in naturally sensitized sheep model assessed as increase in specific lung resistance at 3 mg/kg, po bid for 2 days; format: functional; in short: as §3
[24] = system: Blood; assay: Inhibition of TXB2 production in human whole blood assay; format: functional, tissue-based; in short: as §1
[25] = Oral bioavailability in Beagle dog at 5 mg/kg administered through Phosal formulation; format: ADME, organism-based, Canis lupus familiaris; settings: in vivo; in short: as §5
[26] = system: Ovis aries; assay: Effect on Ascaris suum-induced late phase-bronchoconstriction in naturally sensitized sheep model assessed as increase in specific lung resistance at 10 mg/kg, iv bid for 1 day; format: functional
[27] = Oral bioavailability in Sprague-Dawley rat at 25 mg/kg administered through MC/TW formulation; format: ADME, organism-based; settings: in vivo; in short: as §2

Sequence of Prostaglandin G/H synthase 1 (Homo sapiens) (P23219 whole entry): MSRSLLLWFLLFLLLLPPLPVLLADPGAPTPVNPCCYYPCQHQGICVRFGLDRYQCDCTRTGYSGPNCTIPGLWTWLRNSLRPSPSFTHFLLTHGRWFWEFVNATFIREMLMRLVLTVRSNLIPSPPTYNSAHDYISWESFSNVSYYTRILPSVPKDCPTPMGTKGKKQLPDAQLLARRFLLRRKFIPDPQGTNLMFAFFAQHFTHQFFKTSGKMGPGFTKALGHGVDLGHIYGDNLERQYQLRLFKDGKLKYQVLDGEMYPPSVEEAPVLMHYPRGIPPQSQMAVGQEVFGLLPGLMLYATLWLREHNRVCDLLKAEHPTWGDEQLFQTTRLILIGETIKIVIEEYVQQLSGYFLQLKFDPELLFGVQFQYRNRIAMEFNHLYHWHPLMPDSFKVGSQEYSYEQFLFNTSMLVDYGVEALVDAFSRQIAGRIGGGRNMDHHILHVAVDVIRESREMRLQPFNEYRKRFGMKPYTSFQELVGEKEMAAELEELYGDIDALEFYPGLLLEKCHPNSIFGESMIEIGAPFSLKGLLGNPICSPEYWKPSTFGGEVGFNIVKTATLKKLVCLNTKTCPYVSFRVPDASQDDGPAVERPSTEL

Compound: O=C(O)c1ccc(CCCc2c(CCNS(=O)(=O)c3c(F)cccc3C(F)(F)F)n(C(c3ccccc3)c3ccccc3)c3ccc(Cl)cc23)cc1
- IC50 [1]: 0.11 µM
- IC50 [2]: 0.082 µM
- Kd [3]: 0.08 µM
- clearance [4]: 0.084 L/h/kg
- inhibition [5]: 45%
- bioavailability [6]: 5%
- IC50 [7]: 0.06 µM
- Activity [8]: 29%
- ED50 [9]: < 10 mg/kg
- Activity [10]: 16%
- Activity [11]: 34%
- Activity [12]: 431%
- bioavailability [13]: 16%
- IC50 [14]: 0.065 µM
- Selectivity ratio [15]: > 1000
- IC50 [16]: 0.1 µM
- clearance [17]: 0.84 L/h/kg
- Activity [18]: 44%
- inhibition [19]: 9.9%
- Activity [20]: 68%
- Selectivity ratio [21]: > 1000
- Activity [22]: 346%
- Activity [23]: 379%
- IC50 [24]: 0.12 µM
- bioavailability [25]: 13%
- Activity [26]: 29%
- bioavailability [27]: 13%
